How the values were obtained:
[1] = Inhibition of HIV1 integrase 3' processing activity using 5'-end 32P labeled DNA substrate measured after 2 hrs by PAGE based phosphor imaging method; design: species or system Human immunodeficiency virus 1
Summary of the method: (§1)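 Gel-based assay, Mg2+ cofactor: 400 nM integrase with 20 nM DNA substrate 5′-32P-labeled on transferred strand in 50 mM MOPS pH 7.2, 7.5 mM MgCl2, 14 mM 2-mercaptoethanol, inhibitor or DMSO; 2 h at 37 °C. Stopped with formamide/SDS loading buffer; products resolved on 16% denaturing polyacrylamide gels, quantified by phosphorimaging.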

[2] = Inhibition of HIV1 integrase strand transfer activity using 5'-end 32P labeled DNA substrate measured after 2 hrs by PAGE based phosphor imaging method; design: species or system Human immunodeficiency virus 1; summary of the method: as §1
[3] = system: Human immunodeficiency virus 1; experiment: Antiviral activity against VSV-G pseudotyped HIV1 harboring wild-type integrase infected in HOS cells pretreated […] for 3 hrs followed by viral infection measured after 48 hrs by luciferase reporter gene assay; assay type: functional, cell-based; conditions: Human immunodeficiency virus 1, HOS
Summary of the method: (§2)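 Single-round luciferase HIV-1 vector (pNLNgoMIVR−ΔLUC carrying WT or mutant IN) was pseudotyped with VSV-g by calcium phosphate co-transfection of 293 cells, and supernatant was harvested after 48 h. HOS cells were seeded at 4000/well in DMEM with 5% FBS and 5% newborn calf serum. They were pretreated 3 h at 37 °C with 5–0.0001 μM (11 serial dilutions), then infected for 48 h. Luminescence was normalized to untreated cells, and EC50 came from nonlinear regression.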

[4] = system: Human immunodeficiency virus 1; experiment: Antiviral activity against VSV-G pseudotyped HIV1 harboring integrase Y143R mutant infected in HOS cells pretreated […] for 3 hrs followed by viral infection measured after 48 hrs by luciferase reporter gene assay; assay type: functional, cell-based; conditions: Human immunodeficiency virus 1, HOS; summary of the method: as §2
[5] = system: Human immunodeficiency virus 1; experiment: Antiviral activity against VSV-G pseudotyped HIV1 harboring integrase N155H mutant infected in HOS cells pretreated […] for 3 hrs followed by viral infection measured after 48 hrs by luciferase reporter gene assay; assay type: functional, cell-based; conditions: Human immunodeficiency virus 1, HOS; summary of the method: as §2
[6] = system: Human immunodeficiency virus 1; experiment: Antiviral activity against VSV-G pseudotyped HIV1 harboring integrase G140S/Q148H double mutant infected in HOS cells pretreated […] for 3 hrs followed by viral infection measured after 48 hrs by luciferase reporter gene assay; assay type: functional, cell-based; conditions: Human immunodeficiency virus 1, HOS; summary of the method: as §2
[7] = system: HOS; experiment: (§3) Cytotoxicity against HOS cells assessed as reduction in cell viability after 48 hrs by ATPLite luminescence assay; assay type: cell-based; conditions: human, hos, 48 h
Summary of the method: (§4)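 HOS cells seeded at 4000 per well the day before, exposed to compounds over 250 to 0.05 μM at 37 °C for 48 h. ATP measured by luminescence after lysis and 20 min signal development at room temperature.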

[8] = system: Human immunodeficiency virus 1; experiment: Selectivity ratio of EC50 for VSV-G pseudotyped HIV1 harboring integrase Y143R mutant infected in HOS cells to EC50 for VSV-G pseudotyped HIV1 harboring wild-type integrase infected in HOS cells; assay type: functional
Summary of the method: (§5)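 Fold change is the EC50 against the mutant-IN vector divided by the EC50 against the WT-IN vector. Both come from the single-round luciferase infectivity assay in HOS cells, with a 3 h compound pretreatment followed by 48 h infection.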

[9] = system: Human immunodeficiency virus 1; experiment: Selectivity ratio of EC50 for VSV-G pseudotyped HIV1 harboring integrase N155H mutant infected in HOS cells to EC50 for VSV-G pseudotyped HIV1 harboring wild-type integrase infected in HOS cells; assay type: functional; summary of the method: as §5
[10] = system: Human immunodeficiency virus 1; experiment: Selectivity ratio of EC50 for VSV-G pseudotyped HIV1 harboring integrase G140S/Q148H mutant infected in HOS cells to EC50 for VSV-G pseudotyped HIV1 harboring wild-type integrase infected in HOS cells; assay type: functional; summary of the method: as §5
[11] = system: Human immunodeficiency virus 1; experiment: Antiviral activity against VSV-G pseudotyped HIV1 harboring integrase G118R mutant infected in HOS cells pretreated […] for 3 hrs followed by viral infection measured after 48 hrs by luciferase reporter gene assay; assay type: functional, cell-based; conditions: Human immunodeficiency virus 1, HOS; summary of the method: as §2
[12] = system: Human immunodeficiency virus 1; experiment: Antiviral activity against VSV-G pseudotyped HIV1 harboring integrase T66I mutant infected in HOS cells pretreated […] for 3 hrs followed by viral infection measured after 48 hrs by luciferase reporter gene assay; assay type: functional, cell-based; conditions: Human immunodeficiency virus 1, HOS; summary of the method: as §2
[13] = system: Human immunodeficiency virus 1; experiment: Antiviral activity against VSV-G pseudotyped HIV1 harboring integrase E92Q mutant infected in HOS cells pretreated […] for 3 hrs followed by viral infection measured after 48 hrs by luciferase reporter gene assay; assay type: functional, cell-based; conditions: Human immunodeficiency virus 1, HOS; summary of the method: as §2
[14] = system: Human immunodeficiency virus 1; experiment: Antiviral activity against VSV-G pseudotyped HIV1 harboring integrase R263K mutant infected in HOS cells pretreated […] for 3 hrs followed by viral infection measured after 48 hrs by luciferase reporter gene assay; assay type: functional, cell-based; conditions: Human immunodeficiency virus 1, HOS; summary of the method: as §2
[15] = system: Human immunodeficiency virus 1; experiment: Antiviral activity against VSV-G pseudotyped HIV1 harboring integrase H51Y mutant infected in HOS cells pretreated […] for 3 hrs followed by viral infection measured after 48 hrs by luciferase reporter gene assay; assay type: functional, cell-based; conditions: Human immunodeficiency virus 1, HOS; summary of the method: as §2
[16] = system: Human immunodeficiency virus 1; experiment: Antiviral activity against VSV-G pseudotyped HIV1 harboring integrase H51Y/R263K double mutant infected in HOS cells pretreated […] for 3 hrs followed by viral infection measured after 48 hrs by luciferase reporter gene assay; assay type: functional, cell-based; conditions: Human immunodeficiency virus 1, HOS; summary of the method: as §2
[17] = system: Human immunodeficiency virus 1; experiment: Selectivity ratio of EC50 for VSV-G pseudotyped HIV1 harboring integrase G118R mutant infected in HOS cells to EC50 for VSV-G pseudotyped HIV1 harboring wild-type integrase infected in HOS cells; assay type: functional; summary of the method: as §5
[18] = system: Human immunodeficiency virus 1; experiment: Selectivity ratio of EC50 for VSV-G pseudotyped HIV1 harboring integrase T66I mutant infected in HOS cells to EC50 for VSV-G pseudotyped HIV1 harboring wild-type integrase infected in HOS cells; assay type: functional; summary of the method: as §5
[19] = system: Human immunodeficiency virus 1; experiment: Selectivity ratio of EC50 for VSV-G pseudotyped HIV1 harboring integrase E92Q mutant infected in HOS cells to EC50 for VSV-G pseudotyped HIV1 harboring wild-type integrase infected in HOS cells; assay type: functional; summary of the method: as §5
[20] = system: Human immunodeficiency virus 1; experiment: Selectivity ratio of EC50 for VSV-G pseudotyped HIV1 harboring integrase R263K mutant infected in HOS cells to EC50 for VSV-G pseudotyped HIV1 harboring wild-type integrase infected in HOS cells; assay type: functional; summary of the method: as §5
[21] = system: Human immunodeficiency virus 1; experiment: Selectivity ratio of EC50 for VSV-G pseudotyped HIV1 harboring integrase H51Y mutant infected in HOS cells to EC50 for VSV-G pseudotyped HIV1 harboring wild-type integrase infected in HOS cells; assay type: functional; summary of the method: as §5
[22] = system: Human immunodeficiency virus 1; experiment: Selectivity ratio of EC50 for VSV-G pseudotyped HIV1 harboring integrase H51Y/R263K double mutant infected in HOS cells to EC50 for VSV-G pseudotyped HIV1 harboring wild-type integrase infected in HOS cells; assay type: functional; summary of the method: as §5
[23] = system: Human immunodeficiency virus 1; experiment: Antiviral activity against VSV-G pseudotyped HIV1 harboring wild-type integrase infected in HOS cells pretreated […] for 3 hrs followed by viral infection measured after 48 hrs by luciferase reporter gene assay relative to dolutegravir; assay type: functional
[24] = system: Human immunodeficiency virus 1; experiment: Antiviral activity against VSV-G pseudotyped HIV1 harboring integrase Y143R mutant infected in HOS cells pretreated […] for 3 hrs followed by viral infection measured after 48 hrs by luciferase reporter gene assay relative to dolutegravir; assay type: functional
[25] = system: Human immunodeficiency virus 1; experiment: Antiviral activity against VSV-G pseudotyped HIV1 harboring integrase N155H mutant infected in HOS cells pretreated […] for 3 hrs followed by viral infection measured after 48 hrs by luciferase reporter gene assay relative to dolutegravir; assay type: functional
[26] = system: Human immunodeficiency virus 1; experiment: Antiviral activity against VSV-G pseudotyped HIV1 harboring integrase G140S/Q148H double mutant infected in HOS cells pretreated […] for 3 hrs followed by viral infection measured after 48 hrs by luciferase reporter gene assay relative to dolutegravir; assay type: functional
[27] = system: Human immunodeficiency virus 1; experiment: Antiviral activity against VSV-G pseudotyped HIV1 harboring integrase G118R mutant infected in HOS cells pretreated […] for 3 hrs followed by viral infection measured after 48 hrs by luciferase reporter gene assay relative to dolutegravir; assay type: functional
[28] = system: Human immunodeficiency virus 1; experiment: Antiviral activity against VSV-G pseudotyped HIV1 harboring integrase T66I mutant infected in HOS cells pretreated […] for 3 hrs followed by viral infection measured after 48 hrs by luciferase reporter gene assay relative to dolutegravir; assay type: functional
[29] = system: Human immunodeficiency virus 1; experiment: Antiviral activity against VSV-G pseudotyped HIV1 harboring integrase E92Q mutant infected in HOS cells pretreated […] for 3 hrs followed by viral infection measured after 48 hrs by luciferase reporter gene assay relative to dolutegravir; assay type: functional
[30] = system: Human immunodeficiency virus 1; experiment: Antiviral activity against VSV-G pseudotyped HIV1 harboring integrase R263K mutant infected in HOS cells pretreated […] for 3 hrs followed by viral infection measured after 48 hrs by luciferase reporter gene assay relative to dolutegravir; assay type: functional
[31] = system: Human immunodeficiency virus 1; experiment: Antiviral activity against VSV-G pseudotyped HIV1 harboring integrase H51Y mutant infected in HOS cells pretreated […] for 3 hrs followed by viral infection measured after 48 hrs by luciferase reporter gene assay relative to dolutegravir; assay type: functional
[32] = system: Human immunodeficiency virus 1; experiment: Antiviral activity against VSV-G pseudotyped HIV1 harboring integrase H51Y/R263K double mutant infected in HOS cells pretreated […] for 3 hrs followed by viral infection measured after 48 hrs by luciferase reporter gene assay relative to dolutegravir; assay type: functional
[33] = as §3; assay type: cell-based; conditions: human, HOS cells; summary of the method: as §4

| Structure (SMILES) | IC50 [1] [nM] | IC50 [2] [nM] | EC50 [3] [nM] | EC50 [4] [nM] | EC50 [6] [nM] | Ratio EC50 [8] | Ratio EC50 [9] | Ratio EC50 [10] | EC50 [11] [nM] | EC50 [12] [nM] | EC50 [13] [nM] | EC50 [14] [nM] | EC50 [15] [nM] | EC50 [16] [nM] | Ratio EC50 [17] | Ratio EC50 [18] | Ratio EC50 [19] | Ratio EC50 [20] | Ratio EC50 [21] | Ratio EC50 [22] | further results |
| --- | --- | --- | --- | --- | --- | --- | --- | --- | --- | --- | --- | --- | --- | --- | --- | --- | --- | --- | --- | --- | --- |
| O=C(NCc1ccc(F)cc1F)c1c(NCCO)c2cc(CCCCCO)cnc2n(O)c1=O | 4000 | 2.5 | 13 | 12 | 16 | 0.9 | 1 | 1 | 24 | 1.9 | 6.5 | 18 | 11 | 31 | 2 | 0.1 | 0.5 | 1 | 0.8 | 2 | EC50 [5]: 15 nM; CC50 [7]: > 250000 nM |
| COC(=O)CCc1cnc2c(c1)c(N)c(C(=O)NCc1ccc(F)cc1F)c(=O)n2O | 2900 | 3.1 | 0.67 | 0.67 | 5.3 | 1 | 3 | 8 | 4.8 | 0.53 | 2 | 0.5 | 0.63 | 2.4 | 7 | 0.8 | 3 | 0.7 | 0.9 | 3 | CC50 [7]: > 250000 nM; fold change (FC) [23]: 0.42; fold change (FC) [24]: 0.16; fold change (FC) [25]: 0.64; fold change (FC) [26]: 0.91; fold change (FC) [27]: 0.37; fold change (FC) [28]: 0.59; fold change (FC) [29]: 0.87; fold change (FC) [30]: 0.05; fold change (FC) [31]: 0.2; fold change (FC) [32]: 0.15 |
| Nc1c(C(=O)NCc2ccc(F)cc2F)c(=O)n(O)c2ncc(CCCCCO)cc12 | 8200 | 2.7 | 1.3 | 3 | 9.4 | 2 | 2 | 7 | 5.3 | 0.93 | 3.8 | 2.6 | 3.8 | 2.6 | 4 | 0.7 | 3 | 2 | 3 | 2 | EC50 [5]: 2.4 nM; CC50 at 48 h [33]: > 250000 nM; fold change (FC) [23]: 0.81; fold change (FC) [24]: 0.71; fold change (FC) [25]: 0.67; fold change (FC) [26]: 1.62; fold change (FC) [27]: 0.41; fold change (FC) [28]: 1.03; fold change (FC) [29]: 1.65; fold change (FC) [30]: 0.24; fold change (FC) [31]: 1.19; fold change (FC) [32]: 0.16 |

— ChEMBL document CHEMBL4038328, “Structure-Guided Optimization of HIV Integrase Strand Transfer Inhibitors” (J Med Chem, 2017)
